The results in this text go back to ChEMBL document CHEMBL4339209, “Chemical modifications of imidazole-containing alkoxyamines increase C-ON bond homolysis rate: Effects on their cytotoxic properties in glioblastoma cells” (Bioorg Med Chem, 2019).

Activity calls are given as the source filed them. The calls are words filed in the database; no cut-off is given here.

By pKa is commonly meant the negative logarithm of the acid dissociation constant. What is called IC50 is the point on the concentration scale where inhibition reaches its midpoint. For orientation: logD means lipophilicity at a set pH, counting ionised and neutral species. One may read the half-life as the time in which the quantity being followed falls by half.

The nature of data set [1]: Dissociation constant, pKa of the compound in 1:1 v/v D2O/CD3OD by 1H-NMR spectrometric method. To be noted: 1:1 v/v D2O/CD3OD; read-out: pKa. The class given is physicochemical. The method, boiled down: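 Samples in D2O/CD3OD (1:1 v/v) were adjusted with DCl/NaOD to a series of pH* values, read on a meter calibrated with non-deuterated standards, and 1H-NMR was recorded at 400 MHz. Imidazole proton chemical shifts were plotted against pH* and fitted sigmoidally. The pKa* was converted by pH = 0.929 pH* + 0.42.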

Data set [2] is described as follows: Stability in DMSO assessed as temperature. The data set is classed as physicochemical.
Data set [3] is described as follows: Stability in DMSO/TsOH assessed as temperature. The class given is physicochemical.
Another data set has as its system U-87 MG. The data set can be described thus: Cytotoxicity against human U87MG cells assessed as reduction in cell survival measured after 72 hrs by MTT assay. The class given is functional, cell-based, U-87MG ATCC. To be noted: for Activity: U-87MG ATCC. The method, boiled down:
(§1)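 MTT viability on 2D cultures, U87-MG in DMEM and U251-MG in EMEM with […], both with 10% FBS and Pen Strep. 5000 cells seeded, then 72 h exposure to 500, 250, 100, 50, 25, 10 and 5 μM (DMSO at most […]). MTT 0.5 mg/mL for 1 h, formazan in DMSO read at 550 nm. Survival as % of control. IC50 determined graphically. At least triplicate.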
A general note: Tetrazolium dyes change colour on reduction, which living cells bring about.

The nature of data set [4]: n-octanol/phosphate buffered saline partition coefficient, log D of the compound at pH 7.4 by shake-flask method. The class given is physicochemical. To be noted: n-octanol/phosphate buffered saline, read-out: logD. The method, boiled down:
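Shake-flask partition between pre-saturated n-octanol and PBS at pH 7.4. The aqueous phase was quantified by RP-HPLC on a 4.6 × 50 mm column, eluting with CH3CN/H2O (each with 0.1% TFA) from 10:90 to 100:0 over 10 min.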

Data set [5] is described as follows: Drug homolysis in DMSO assessed as activation energy in presence of alkyl radical scavenger TEMPOR by 31P[1H]-NMR analysis.
Data set [6] can be described thus: Drug homolysis in DMSO/TsOH assessed as activation energy in presence of alkyl radical scavenger TEMPOR by 31P[1H]-NMR analysis.
A short description of data set [7]: Drug homolysis in DMSO assessed as rate constant by measuring nitroxide level in presence of alkyl radical scavenger TEMPOR by 31P[1H]-NMR analysis.
A short description of data set [8]: Drug homolysis in DMSO/TsOH assessed as rate constant by measuring nitroxide level in presence of alkyl radical scavenger TEMPOR by 31P[1H]-NMR analysis.
The test system of data set [9] is U-251. The data set can be described thus: Cytotoxicity against human U251MG cells assessed as reduction in cell survival measured after 72 hrs by MTT assay. The data set is classed as functional, cell-based. The gist of the method: as §1
For data set [10], the system named is U-251. Kind of data set: Cytotoxicity against human U251MG cells assessed as reduction in cell survival at IC50 measured after 72 hrs in presence of alkyl radical scavenger troxerutin by MTT assay. The class given is functional, cell-based. The gist of the method: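 U251-MG cells in EMEM (10% FBS, Pen Strep, […]) were exposed for 72 h to alkoxyamine together with an equal concentration of the alkyl radical scavenger troxerutin. Survival was read by MTT (0.5 mg/mL, 1 h, OD 550 nm) as % of control, and compared with alkoxyamine alone. At least triplicate.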

Data set [11] can be described thus: Half life in H2O/MeOH buffered with Na2CO3/NaHCO3 at pH 10.3 in presence of alkyl radical scavenger TEMPOR by 31P[1H]-NMR analysis. The class given is physicochemical. To be noted: H2O/MeOH buffered with Na2CO3/NaHCO3, pH 10.3.
Data set [12] is described as follows: Half life in H2O/MeOH buffered with HCl/KCl at pH 2.2 in presence of alkyl radical scavenger TEMPOR by 31P[1H]-NMR analysis. To be noted: H2O/MeOH buffered with HCl/KCl. The data set is classed as physicochemical.
Data set [13] in a line: Stability in H2O/MeOH buffered with Na2CO3/NaHCO3 at pH 10.3 assessed as temperature. To be noted: buffer. The data set is classed as physicochemical.
Data set [14] is described as follows: Stability in H2O/MeOH buffered with HEPES/NaCl at pH 7.4 assessed as temperature. The data set is classed as physicochemical. The following applies: buffer.
The nature of data set [15]: Stability in H2O/MeOH buffered with HCl/KCl at pH 2.2 assessed as temperature. To be noted: buffer. The data set is classed as physicochemical.
Data set [16] is described as follows: Half life in H2O/MeOH buffered with HEPES/NaCl at pH 7.4 in presence of alkyl radical scavenger TEMPOR by 31P[1H]-NMR analysis. The data set is classed as physicochemical. The following applies: H2O/MeOH buffered with HEPES/NaCl.

As to `CCOP(=O)(OCC)C(N(OC(C)n1ccnc1)C(C)(C)C)C(C)(C)C` (stereo in doubt; form 1) [listing 1 of 2 here], the pKa in data set [1] was 5.62. Further, the T in data set [2] and in data set [3] was 160 °C each time. In addition, the IC50 in the data set on U-87 MG lay within 25 to 380 µM. For the same compound, the logD in [4] came out at 3.4.
Turning to `CCOP(=O)(OCC)C(N(OC(C)n1ccnc1)C(C)(C)C)C(C)(C)C` (stereo in doubt; form 1) [listing 2 of 2 here], the Ea in data set [5] amounted to 35.6 kcal/mol; in [6], 34.1 kcal/mol. Further, the values for the Kdiss in [7] and in [8] were 2.69 ×10⁻⁴ /s and 1.44 ×10⁻³ /s, respectively. In addition, the Activity result in the data set with U-87 MG and in the data set on U-251 [9] was “Dose-dependent effect” each time. Moreover, the result with U-251 [10] was Active.
Regarding `CCOP(=O)(OCC)C(N(OC(C)c1ncc[nH]1)C(C)(C)C)C(C)(C)C` (stereo in doubt; form 2), the pKa in data set [1] was determined as 6.09. In addition, the results for the half-life in data set [11], in data set [12] and in data set [16] were 240 h, 4 h and 60 h, respectively. Further, the T came to 80 °C in [13], 70 °C in data set [14] and 60 °C in data set [15]. Besides, the IC50 in the data set with U-87 MG was 25 to 380 µM. Moreover, the logD in data set [4] was 3.6.
Turning to `CCOP(=O)(OCC)C(N(OC(C)n1ccnc1)C(C)(C)C)C(C)(C)C` (stereo in doubt; form 2), the figures for the Ea in [5] and in [6] were 34.6 kcal/mol and 33.7 kcal/mol, respectively. The values for the Kdiss in data set [7] and in [8] were 8.02 ×10⁻⁴ /s and 2.45 ×10⁻³ /s, respectively. Further, the Activity entry with U-87 MG and in the data set on U-251 [9] was “Dose-dependent effect” throughout. Also, the result in the data set with U-251 [10] was Active.
